Calls of active or inactive are those of the source. The rule behind the calls is not given here.

Experiment [1] can be described thus: Inhibition of quorum sensing system in Pseudomonas aeruginosa MH602 PlasB::gfp at 250 uM incubated for 15 hrs by GFP reporter gene assay. In a few lines: (§1)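 Reporter strain P. aeruginosa PlasB::gfp (PAMH602) makes its own AHL; lasB promoter drives GFP-ASV. Cultures incubated with compound over 250–31.25 µM at 37 °C for 15 h, then GFP fluorescence read at 535 nm. QSI expressed as % relative to untreated PAMH602 negative control. Furanone positive control.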

Experiment [2] relates to Pseudomonas aeruginosa. In words: Toxicity in Pseudomonas aeruginosa MH602 PlasB::gfp assessed as inhibition of bacterial growth at 125 uM incubated for 15 hrs by spectrophotometry. It counts as organism-based. The conditions noted are these: MH602, 15 h, read-out: GI.
Experiment [3] in a line: Inhibition of quorum sensing system in Pseudomonas aeruginosa MH602 PlasB::gfp at 62.5 uM incubated for 15 hrs by GFP reporter gene assay. In a few lines:
as §1

The subject of experiment [4] is Pseudomonas aeruginosa. In words: Toxicity in Pseudomonas aeruginosa MH602 PlasB::gfp assessed as inhibition of bacterial growth at 31.25 uM incubated for 15 hrs by spectrophotometry. It counts as organism-based. As to conditions: MH602, 15 h, read-out: GI.
The test system of experiment [5] is Pseudomonas aeruginosa. In words: Toxicity in Pseudomonas aeruginosa MH602 PlasB::gfp assessed as inhibition of bacterial growth at 62.5 uM incubated for 15 hrs by spectrophotometry. In kind it is organism-based. The conditions noted are these: MH602, 15 h, read-out: GI.
Experiment [6] in a line: Inhibition of quorum sensing system in Pseudomonas aeruginosa MH602 PlasB::gfp at 31.25 uM incubated for 15 hrs by GFP reporter gene assay. In a few lines:
as §1

The nature of experiment [7]: Inhibition of quorum sensing system in Pseudomonas aeruginosa MH602 PlasB::gfp at 125 uM incubated for 15 hrs by GFP reporter gene assay. The procedure, abridged:
as §1

Experiment [8] deals with Pseudomonas aeruginosa. In words: Toxicity in Pseudomonas aeruginosa MH602 PlasB::gfp assessed as inhibition of bacterial growth at 250 uM incubated for 15 hrs by spectrophotometry. It counts as organism-based. As to conditions: MH602, 15 h, read-out: GI.
The test system of experiment [9] is Pseudomonas aeruginosa. In words: Inhibition of biofilm formation in Pseudomonas aeruginosa PAO1 at 250 uM incubated for 6 hrs by crystal violet staining based method. The conditions noted are these: for inhibition at 250 µM: PAO1, 6 h. It counts as functional. The procedure, abridged: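 P. aeruginosa PA01 biofilm. Cultures grown with or without test compound for 6 h. Biofilm biomass quantified by crystal violet staining (OD550). % inhibition calculated relative to DMSO control.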

On to `COc1ccc(C2=CC(=O)NC2)cc1`, for which the inhibition stood at 66.5% in experiment [1], 27.2% in [3], 26.9% in [6] and 48.5% in experiment [7]. Also, in the experiment on Pseudomonas aeruginosa [2], the inhibition at 125 µM is at most 15%. Besides, the inhibition at 31.25 µM with Pseudomonas aeruginosa [4] was at most 15%. The inhibition at 62.5 µM with Pseudomonas aeruginosa [5] was at most 15%. Also, the inhibition at 250 µM in the experiment on Pseudomonas aeruginosa [8] is at most 15%. In addition, the inhibition entry with Pseudomonas aeruginosa [9] was “inactive”.
Consider `C=C1C(c2ccccc2F)=CC(=O)N1c1cccc(Br)c1`, for which the inhibition in experiment [1] is 50.5%; in experiment [3] it was 34.7%; in [6], 29.3%; in [7], 43.3%. Moreover, in the experiment on Pseudomonas aeruginosa [2], the inhibition at 125 µM is at most 15%. Moreover, the inhibition at 31.25 µM in the experiment with Pseudomonas aeruginosa [4] was at most 15%. The inhibition at 62.5 µM with Pseudomonas aeruginosa [5] was at most 15%. Moreover, the inhibition at 250 µM with Pseudomonas aeruginosa [8] is at most 15%; in the experiment with Pseudomonas aeruginosa [9] it was 40.8%.
For the compound `O=C1C=C(c2ccccc2F)CN1`, the inhibition in experiment [1] was 67.9%; in experiment [3], 30.5%; in experiment [6] it was 24.4%; in [7], 48.8%. Further, in the experiment on Pseudomonas aeruginosa [2], the inhibition at 125 µM was at most 15%. Also, the inhibition at 31.25 µM in the experiment on Pseudomonas aeruginosa [4] was at most 15%. In addition, in the experiment on Pseudomonas aeruginosa [5], the inhibition at 62.5 µM was at most 15%. The inhibition at 250 µM in the experiment on Pseudomonas aeruginosa [8] was at most 15%; with Pseudomonas aeruginosa [9], 10.9%.
On to `C=C1C(c2ccccc2F)=CC(=O)N1Cc1ccccc1`, for which the inhibition was determined as 55.2% in [1], 47.5% in experiment [3], 27% in [6] and 52.4% in [7]. Also, in the experiment with Pseudomonas aeruginosa [2], the inhibition at 125 µM is at most 15%. Besides, the inhibition at 31.25 µM in the experiment on Pseudomonas aeruginosa [4] is at most 15%. Moreover, in the experiment with Pseudomonas aeruginosa [5], the inhibition at 62.5 µM was at most 15%. In the experiment with Pseudomonas aeruginosa [8], the inhibition at 250 µM was at most 15%.
Consider `C=C1C(c2ccc(Br)cc2)=CC(=O)N1c1ccc(S(C)(=O)=O)cc1`, for which the inhibition in [1] turned out to be 58.7%; in experiment [3] it was 31.3%; in [6], 11.2%; in experiment [7], 58.1%. In the experiment on Pseudomonas aeruginosa [2], the inhibition at 125 µM was at most 15%. Also, in the experiment on Pseudomonas aeruginosa [4], the inhibition at 31.25 µM is at most 15%. Besides, the inhibition at 62.5 µM with Pseudomonas aeruginosa [5] is at most 15%. Further, the inhibition at 250 µM in the experiment on Pseudomonas aeruginosa [8] was 15 to 30%; in the experiment with Pseudomonas aeruginosa [9] it was 10.3%.
Turning to `C=C1NC(=O)C=C1c1ccc(Cl)cc1`, the inhibition in experiment [1] turned out to be 73.8%; in experiment [3], 49.4%; in [6], 33.3%; in experiment [7], 64.6%. Moreover, the inhibition at 125 µM with Pseudomonas aeruginosa [2] is at most 15%. Also, in the experiment on Pseudomonas aeruginosa [4], the inhibition at 31.25 µM was at most 15%. Besides, the inhibition at 62.5 µM in the experiment with Pseudomonas aeruginosa [5] was at most 15%. Besides, the inhibition at 250 µM with Pseudomonas aeruginosa [8] is at most 15%; in the experiment on Pseudomonas aeruginosa [9] it was 60.9%.
In the case of `C=C1NC(=O)C=C1c1ccccc1Cl`, the inhibition was 72% in experiment [1], 58.3% in [3], 37.8% in experiment [6] and 69.7% in experiment [7]. Besides, the inhibition at 125 µM in the experiment with Pseudomonas aeruginosa [2] is at most 15%. Further, the inhibition at 31.25 µM in the experiment with Pseudomonas aeruginosa [4] is at most 15%. For the same compound, the inhibition at 62.5 µM with Pseudomonas aeruginosa [5] is at most 15%. The inhibition at 250 µM in the experiment on Pseudomonas aeruginosa [8] is at most 15%.
`O=C1C=C(c2ccc(Br)cc2)CN1`: the inhibition in [1] came to 65.9%; in experiment [3] it was 25%; in experiment [6] it was 21.9%; in experiment [7] it was 42.8%. Besides, the inhibition at 125 µM in the experiment with Pseudomonas aeruginosa [2] is at most 15%. The inhibition at 31.25 µM in the experiment with Pseudomonas aeruginosa [4] was at most 15%. Besides, the inhibition at 62.5 µM in the experiment with Pseudomonas aeruginosa [5] was at most 15%. Further, in the experiment with Pseudomonas aeruginosa [8], the inhibition at 250 µM was at most 15%. Besides, the inhibition entry in the experiment with Pseudomonas aeruginosa [9] is “inactive”.
For `C=C1C(c2ccc(Br)cc2)=CC(=O)N1c1cccc(F)c1`, the inhibition in [1] was 50.9%; in experiment [3], 47.7%; in [6] it was 5.8%; in experiment [7] it was 49.1%. Also, the inhibition at 125 µM in the experiment with Pseudomonas aeruginosa [2] is at most 15%. Moreover, the inhibition at 31.25 µM with Pseudomonas aeruginosa [4] is at most 15%. Further, the inhibition at 62.5 µM in the experiment on Pseudomonas aeruginosa [5] was at most 15%. Also, the inhibition at 250 µM in the experiment on Pseudomonas aeruginosa [8] was at most 15%; in the experiment on Pseudomonas aeruginosa [9], 29.3%.
For the compound `C=C1NC(=O)C(C)=C1c1ccc(F)cc1`, the inhibition worked out at 66.5% in experiment [1], 32.1% in experiment [3], 26.3% in experiment [6] and 59.9% in experiment [7]. For the same compound, in the experiment with Pseudomonas aeruginosa [2], the inhibition at 125 µM was at most 15%. Further, the inhibition at 31.25 µM with Pseudomonas aeruginosa [4] was at most 15%. Also, in the experiment with Pseudomonas aeruginosa [5], the inhibition at 62.5 µM was at most 15%. Moreover, the inhibition at 250 µM with Pseudomonas aeruginosa [8] was at most 15%; with Pseudomonas aeruginosa [9] it was 4.4%.
As for `O=C1C=C(c2ccc(Br)cc2)/C(=C/Br)N1`, the inhibition in experiment [1] turned out to be 82.3%; in experiment [3] it was 53.5%; in experiment [6], 38.2%; in experiment [7], 53.9%. For the same compound, the inhibition at 125 µM in the experiment with Pseudomonas aeruginosa [2] is over 30%. The inhibition at 31.25 µM with Pseudomonas aeruginosa [4] was at most 15%. In addition, the inhibition at 62.5 µM in the experiment on Pseudomonas aeruginosa [5] lay in the range of 15 to 30%. Moreover, the inhibition at 250 µM in the experiment on Pseudomonas aeruginosa [8] was over 30%.
On to `C=C1NC(=O)C(C)=C1c1ccc(Cl)cc1`, for which the inhibition came out at 47.7% in experiment [1], 33.2% in experiment [3], 23.7% in experiment [6] and 38.2% in experiment [7]. For the same compound, the inhibition at 125 µM with Pseudomonas aeruginosa [2] is at most 15%. Moreover, the inhibition at 31.25 µM in the experiment with Pseudomonas aeruginosa [4] is at most 15%. Further, the inhibition at 62.5 µM in the experiment on Pseudomonas aeruginosa [5] is at most 15%. Also, the inhibition at 250 µM in the experiment on Pseudomonas aeruginosa [8] was at most 15%.
Take `C=C1NC(=O)C=C1c1ccc(C)cc1`: the inhibition was determined as 80.5% in experiment [1], 72.3% in [3], 36.5% in experiment [6] and 78.7% in [7]. The inhibition at 125 µM in the experiment with Pseudomonas aeruginosa [2] is at most 15%. Moreover, the inhibition at 31.25 µM in the experiment on Pseudomonas aeruginosa [4] is at most 15%. Further, in the experiment on Pseudomonas aeruginosa [5], the inhibition at 62.5 µM was at most 15%. Besides, in the experiment with Pseudomonas aeruginosa [8], the inhibition at 250 µM is at most 15%.
As for `C=C1NC(=O)C(C)=C1c1cccc(C(F)(F)F)c1`, the inhibition in [1] came to 47.2%; in experiment [3], 33.2%; in experiment [6] it was 26.3%; in experiment [7], 47%. The inhibition at 125 µM in the experiment on Pseudomonas aeruginosa [2] is at most 15%. The inhibition at 31.25 µM in the experiment on Pseudomonas aeruginosa [4] is at most 15%. Also, the inhibition at 62.5 µM with Pseudomonas aeruginosa [5] was at most 15%. The inhibition at 250 µM with Pseudomonas aeruginosa [8] was at most 15%.
Regarding `C=C1NC(=O)C(C)=C1c1ccccc1F`, the inhibition in [1] came out at 54.8%; in [3] it was 31.7%; in [6], 28.8%; in experiment [7] it was 48.8%. In addition, the inhibition at 125 µM with Pseudomonas aeruginosa [2] was at most 15%. The inhibition at 31.25 µM in the experiment with Pseudomonas aeruginosa [4] is at most 15%. Further, the inhibition at 62.5 µM in the experiment with Pseudomonas aeruginosa [5] was at most 15%. Also, in the experiment with Pseudomonas aeruginosa [8], the inhibition at 250 µM is at most 15%.
With `O=C1C=C(c2ccccc2)/C(=C/Br)N1`, the inhibition in experiment [1] worked out at 84.8%; in experiment [3], 66.6%; in experiment [6], 56.8%; in [7], 77.8%. For the same compound, the inhibition at 125 µM in the experiment on Pseudomonas aeruginosa [2] was over 30%. Besides, the inhibition at 31.25 µM with Pseudomonas aeruginosa [4] is at most 15%. In the experiment with Pseudomonas aeruginosa [5], the inhibition at 62.5 µM lay within 15 to 30%. Besides, the inhibition at 250 µM in the experiment on Pseudomonas aeruginosa [8] was over 30%.
`O=C1C=C(c2ccccc2F)/C(=C/Br)N1`: the inhibition is 86.3% in experiment [1], 75% in experiment [3], 61.5% in experiment [6] and 81.3% in [7]. In the experiment with Pseudomonas aeruginosa [2], the inhibition at 125 µM was over 30%. In addition, the inhibition at 31.25 µM in the experiment on Pseudomonas aeruginosa [4] is at most 15%. In addition, in the experiment with Pseudomonas aeruginosa [5], the inhibition at 62.5 µM fell in the range of 15 to 30%. In addition, the inhibition at 250 µM in the experiment with Pseudomonas aeruginosa [8] was over 30%.
In the case of `C=C1NC(=O)C(C)=C1c1ccc(Br)cc1`, the inhibition in [1] is 59.6%; in experiment [3], 38.1%; in experiment [6] it was 33.7%; in experiment [7], 45.2%. For the same compound, in the experiment with Pseudomonas aeruginosa [2], the inhibition at 125 µM was at most 15%. Further, in the experiment with Pseudomonas aeruginosa [4], the inhibition at 31.25 µM was at most 15%. For the same compound, the inhibition at 62.5 µM in the experiment on Pseudomonas aeruginosa [5] was at most 15%. For the same compound, in the experiment with Pseudomonas aeruginosa [8], the inhibition at 250 µM was at most 15%.
